Compound activity: PubChem, The Scripps Research Institute Molecular Screening Center
TCR-CD3 inh = inhibitors of human TCR-CD3 interaction | TAMRA-labeled TCR probe fluorescence, biochemical | inhibition, % at 9.4 µM | actives 0.37% (n = 360,000) | AID 651800; in the data active means inhibition above about 19%;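 further: recombinant mutant TCR 2C K166C tagged with TAMRA read by polarization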
HTRA1 inh = inhibitors of human serine peptidase HTRA1; inhibition, % at 5.96 µM; recombinant HTRA1, FP-rhodamine activity-based probe, fluorescence polarization; actives 0.5% (n = 340,000); AID 504803; in the data active means inhibition above about 36%
SIAE primary = blocks human sialic acid acetylesterase | actives 0.69% (n = 370,000) | AID 1053197 | Q9HAT2 | inhibition, % at 9.66 µM | SIAE FP-Rh probe binding, fluorescence polarization;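 active means inhibition above a cutoff: mean of compounds within the control limits plus 3 SD of those, cut at about 17% in these data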
Target sequence (Q9HAT2 whole entry, looked up): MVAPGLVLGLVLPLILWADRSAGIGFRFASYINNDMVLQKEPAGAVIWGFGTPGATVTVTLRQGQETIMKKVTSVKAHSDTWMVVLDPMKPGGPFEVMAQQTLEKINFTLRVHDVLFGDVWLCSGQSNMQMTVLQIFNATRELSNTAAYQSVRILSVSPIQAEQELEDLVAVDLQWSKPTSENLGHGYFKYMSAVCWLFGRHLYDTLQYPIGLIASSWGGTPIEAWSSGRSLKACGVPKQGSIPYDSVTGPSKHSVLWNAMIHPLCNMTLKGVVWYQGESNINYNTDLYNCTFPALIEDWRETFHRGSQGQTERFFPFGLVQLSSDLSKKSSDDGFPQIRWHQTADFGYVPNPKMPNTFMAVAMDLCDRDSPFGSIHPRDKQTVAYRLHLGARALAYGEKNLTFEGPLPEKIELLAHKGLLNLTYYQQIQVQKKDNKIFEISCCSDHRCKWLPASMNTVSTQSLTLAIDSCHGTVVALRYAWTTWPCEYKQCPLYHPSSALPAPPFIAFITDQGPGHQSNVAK
ABHD4 inh = inhibits mouse alpha/beta hydrolase domain 4; Q8VD66; purified mABHD4, FP-Rh probe fluorescence polarization; inhibition, % at 8.92 µM; actives 0.54% (n = 370,000); AID 720543;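 active means inhibition exceeding the mean over every tested compound plus 3 SD, cut at about 30% in these data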
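Doses – 8.92 µM, single dose · Material – wild-type mouse ABHD4 protein · Replication – single well per compound (singlicate) · Measure – percent inhibition of probe binding, normalized to plate controls · Schedule – 45 min compound pre-incubation plus 60 min probe step, 25 °C · Detection – fluorescence polarization with parallel and perpendicular emission, 525/598 nm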
PRMT1 inh = PRMT1 (human) inhibition, primary screen. inhibition, % at 2.79 µM. actives 1.3% (n = 370,000). recombinant PRMT1, activity-based probe fluorescence polarization;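 active means inhibition above about 21% made by adding two undisclosed values, limit read from the data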
SIAE inh conf = confirmation of human SIAE inhibitors; shares compounds with SIAE primary; actives 13% (n = 2,300); SIAE FP-Rh activity-based probe, fluorescence polarization; inhibition, % at 9.66 µM;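 active means mean inhibition of the replicates above the hit cutoff set in the primary screen, cut at about 17% in these data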;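 further: inhibitors lower polarization as more probe stays unbound to SIAE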
Of the large screens only hits and unclear results are named; the others gave an inactive call (follow-up assays come after a bar, where shown). Most compounds without a hit are left out; they make up all but 2.5% or so of the library.

CCC1CCC(NC2CCCCNC2=O)CC1 (stereo unspecified)	none
CCCc1nc2ccc(Cl)cn2c1Cc1ccc(C)cc1	SIAE primary 18 (no result: HTRA1 inh) | SIAE inh conf inactive
Cc1nc(N2CCN(c3ccccn3)CC2)c2c(C)c(C(=O)Nc3c(C)cc(Br)cc3C)sc2n1	SIAE primary 17 | SIAE inh conf inactive
O=C(NCc1ccccn1)C(=O)NCC1OCCN1S(=O)(=O)c1ccc(F)cc1 (stereo unspecified)	SIAE primary 19 | SIAE inh conf inactive
CCOc1cc(/C=N/NC(=O)c2cccc([N+](=O)[O-])c2)ccc1OS(=O)(=O)c1ccccc1	SIAE primary 22 | SIAE inh conf inactive
CCc1cccc(C)c1NC(=O)COC(=O)c1cc([N+](=O)[O-])ccc1N1CCOCC1	SIAE primary 19 | SIAE inh conf inactive
CC(=O)c1cccc(NC(=S)NCCCCc2ccccc2)c1	SIAE primary 42 | SIAE inh conf 47
COC(=O)c1cn(C)c2ccc(S(=O)(=O)N(C)C3CCCCC3)cc2c1=O	SIAE primary 20 | SIAE inh conf inactive
CC(=O)c1ccc2c(c1)C1C=CCC1C(c1ccc(S(=O)(=O)N3CCOCC3)cc1)N2 (stereo unspecified)	SIAE primary 18 | SIAE inh conf inactive
Cc1ccccc1C(=O)Nc1nnc(SCC(=O)NCc2ccco2)s1	none
O=C(NCCC(F)(F)F)C1Cc2c(-c3ccc(Cl)cc3)ccnc2O1 (stereo unspecified)	none (no result: HTRA1 inh)
Cc1ccc(NC(=O)NN2CCN(C)CC2)cc1C	none
CCOc1cc(/C=N/Nc2ccc(C(=O)O)cc2)ccc1OC(=O)c1ccccc1C	SIAE primary 26 | SIAE inh conf 31
CCOC(=O)N1CCN(CC(O)COc2ccccc2C(C)C)CC1 (stereo unspecified)	none
O=C(COC(=O)Cc1ccc(F)cc1)Nc1ccc2[nH]c(=O)[nH]c2c1	SIAE primary 18 | SIAE inh conf inactive
CCNC(=S)NN=C1c2ccccc2-c2ccccc21	SIAE primary 24 | SIAE inh conf inactive
O=C(CCC(=O)Nc1cccnc1)Nc1cccnc1	none
Cc1ccc(/C=C/C(=O)Nc2cccnc2)o1	none
COC(=O)C1CCCCN1C(=O)c1ccc2oc(C(C)C)nc2c1 (stereo unspecified)	SIAE primary 17 | SIAE inh conf inactive
COC(=O)C1=C(C(=O)OC)C2(OC1c1ccccc1C)C(=O)c1ccccc1C2=O (stereo unspecified)	SIAE primary 19 | SIAE inh conf inactive
COc1ccc(N=Cc2sc(O)c3ccccc23)cc1	none
Cc1n[nH]c(=S)n(/N=C/c2cccs2)c1=O	SIAE primary 19 | SIAE inh conf inactive
O=C(O)CC(C(=O)O)c1ccc(OCCCCOc2ccc(C(CC(=O)O)C(=O)O)cc2)cc1 (stereo unspecified)	SIAE primary 19 | SIAE inh conf inactive
CN(C)CCOC(=O)/C(=C/c1cn(C)c2ccccc12)NC(=O)c1ccccc1	SIAE primary 18 | SIAE inh conf inactive
Cc1nn(Cc2ccc(Cl)cc2Cl)c(C)c1NC(=O)C1C2CCC(O2)C1C(=O)O (stereo unspecified)	SIAE primary 20 | SIAE inh conf inactive
COc1ccncc1-c1ccc(C2=CC(=O)CC(C)(C)C2=O)cc1	none
O=C(Nc1ccc([N+](=O)[O-])cc1)Nc1ccc(N2CCOCC2)c2nonc12	SIAE primary 19 | SIAE inh conf inactive
COc1ccc(-c2cc(C(=O)OCC(=O)c3c(N)n(C)c(=O)n(C)c3=O)c3ccccc3n2)cc1	none
CCN1C[C@@H]2[C@@H]3C(=O)N(C)C(=O)[C@@H]3[C@](Cc3ccccc3)(C1=O)N2C(=O)c1ccc(C)cc1	none
Cc1cc(Cl)ccc1NC(=O)CN1CCCC1	SIAE primary 23 | SIAE inh conf inactive
COc1ccc(Oc2coc3cc(OC(=O)N4CCOCC4)ccc3c2=O)cc1	none
C=CCOc1ccc(CNn2cn[nH]c2=S)cc1OC	none
COc1ccc(Br)cc1CNC(=O)Nc1cccs1	SIAE primary 19 | SIAE inh conf inactive
COc1ccc(NC(=O)CSc2nncn2C)cc1OC	SIAE primary 33 | SIAE inh conf inactive
CCOc1ccc(NC(=O)NCc2ccccn2)cc1	SIAE primary 20 | SIAE inh conf inactive
COc1cccc2c1[C@H](/C=C/c1ccccc1)[C@@H]([C@H](O)CO)OC2	none (no result: TCR-CD3 inh, HTRA1 inh)
O=C(Cc1cccs1)NCCN1CCOCC1	SIAE primary 22 | SIAE inh conf inactive
COC(=O)C1=CN(c2ccc(C(C)(C)C)cc2)C(N)=C(C#N)C1c1cccc2ccccc12 (stereo unspecified)	none (no result: HTRA1 inh)
CCCC(C(=O)NC1CCCC1)N(Cc1ccc2c(c1)OCO2)C(=O)c1snc(C(N)=O)c1N (stereo unspecified)	SIAE primary 24 | SIAE inh conf inactive
COc1ccc(S(=O)(=O)Nc2ccc(N3CCOCC3)cc2)cc1Br	none
Cn1cnnc1SCC(=O)Nc1sc2c(c1C(N)=O)CCC2	none
Cc1ccc(S(=O)(=O)N(C)C)cc1NC(=O)c1sccc1Cl	SIAE primary 17 | SIAE inh conf inactive
O=C(CC[C@H]1O[C@@H](n2cnc3c(NC(=O)c4ccccc4)ncnc32)[C@H](O)[C@@H]1O)NCCCN1CCCC1=O	none (no result: HTRA1 inh)
COc1cc2ccc(=O)oc2c(O[C@@H]2O[C@H](CO)[C@@H](O)[C@H](O)[C@H]2O)c1O	none
Cc1cc(OCc2cc(C(=O)N(C)C3CCOC3)no2)cc(C)c1Cl (stereo unspecified)	none
CC(Sc1ncn[nH]1)C(=O)NCc1ccccc1 (stereo unspecified)	none
COc1ccc(C(CC(=O)O)NC(=O)COc2ccc(C)cc2)cc1OC (stereo unspecified)	SIAE primary 19 | SIAE inh conf inactive
O=C(NNc1c2ccccc2nc2ccccc12)c1cccc(O)c1	SIAE primary 18 | SIAE inh conf inactive
CCOC(=O)C1=C(O)/C(=C\c2cccs2)N=C1C	none
Cc1ccc(Cn2cc(/C=N/Nc3ccc([N+](=O)[O-])cn3)c3ccccc32)cc1	none
O=C(CSc1nnc(-c2cccs2)o1)Nc1cccc2ccccc12	none (no result: TCR-CD3 inh, HTRA1 inh)
Cc1cc2ccccc2c(=O)n1CC(=O)NCC(=O)N(C)C1CCCCC1	none
CC(C)C1Oc2ccccc2N(CC(=O)N2CCOCC2)C1=O (stereo unspecified)	SIAE primary 27 | SIAE inh conf inactive
Cc1ccc(C(=O)N/C(=C\c2ccccc2)C(=O)NCC2CCCO2)cc1 (stereo unspecified)	none
Cc1ccc(NC(=O)CSc2sc3c(O)cc(=O)[nH]c3c2C#N)c(F)c1	none
O=C(C[C@@H]1C/C=C\CCC(=O)OC[C@H](Cc2ccccc2)NC1=O)N[C@@H](CO)Cc1ccccc1	none
CC(=O)N1c2ccc(S(=O)(=O)NCCc3ccc(Cl)cc3)cc2CC1C (stereo unspecified)	none
CN(Cc1ccccc1C#N)S(=O)(=O)c1cccs1	none
O=C(NC(Cc1c[nH]c2ccccc12)C(=O)Nc1ccc(F)c([N+](=O)[O-])c1)c1cccs1 (stereo unspecified)	SIAE primary 19 | SIAE inh conf inactive
Cc1ccc(NS(=O)(=O)c2cc([N+](=O)[O-])ccc2NNC(=S)Nc2cc(C)ccc2C)c(C)c1	SIAE primary 31 | SIAE inh conf inactive
CC(C)=CCC(C)(C)CNC(=O)NC1CCCCC1	SIAE primary 20 | SIAE inh conf inactive
O=C(NCc1ccc2c(c1)OCO2)C(=O)NCC1OCCCN1S(=O)(=O)c1ccc(F)cc1 (stereo unspecified)	none
